Compound activity as filed in PubChem BioAssay.
PfG6PD inh: PfG6PD (Plasmodium falciparum) enzyme inhibition | inhibition, % at 20 µM | PfGluPho enzyme, NADPH resazurin-diaphorase fluorescence | 350,000 compounds, 0.78% hits;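 active = inhibition reaching at least a set limit at 20 µM in the primary screen, cut at about 59% in these data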
APJ antag: APJ receptor antagonism | CHO-K1 APJ beta-arrestin complementation, luminescence | 330,000 compounds, 0.32% hits | inhibition, % at 20 µM | P35414;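 active = inhibition above about 40% at 20 µM, limit read from the data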;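 note: cells challenged with 10 nM apelin-13 agonist together with compound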
APJ ag: activates the human apelin receptor APJ; activation, % at 20 µM; 330,000 compounds, 0.11% hits; CHO-K1 APJ PathHunter beta-arrestin, luminescence; 0% DMSO wells, 100% apelin; P35414;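 active = activation more than six SD over the plate average, tested at 20 µM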
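Test system: CHO-K1 APJ beta-arrestin complementation cell line. Amount: cell density 1000 per well. Controls: DMSO negative, 10 nM Apelin-13 positive. Signal: luminescent beta-gal fragment complementation, chemiluminescent substrate. Read-out basis: agonist-driven arrestin binding to APJ. Timing: compound stimulation 90 min at 25 °C, detection 60 min.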
CXCR6 inh: inhibitors of human CXCR6 receptor; O00574; CHO-K1 PathHunter CXCR6 beta-arrestin, luminescence; inhibition, % at 20 µM; 360,000 compounds, 0.36% hits; AID 602244; in the data active = inhibition above about 34%, passing the limit was not always enough;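 note: antagonist mode with CXCL16 agonist at 10 nM final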
B2AR ag: agonists of human beta-2 adrenergic receptor inducing internalization. Am2.2-beta2AR cells, FAP receptor internalization, flow cytometry. 340,000 compounds, 0.43% hits. AID 504454. response, % (test concentration not listed). P07550;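 active = response above a set limit, near 3 SD of response in nonfluorescent compounds, cut at about 42% in these data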
Target sequence (P07550 whole entry, looked up): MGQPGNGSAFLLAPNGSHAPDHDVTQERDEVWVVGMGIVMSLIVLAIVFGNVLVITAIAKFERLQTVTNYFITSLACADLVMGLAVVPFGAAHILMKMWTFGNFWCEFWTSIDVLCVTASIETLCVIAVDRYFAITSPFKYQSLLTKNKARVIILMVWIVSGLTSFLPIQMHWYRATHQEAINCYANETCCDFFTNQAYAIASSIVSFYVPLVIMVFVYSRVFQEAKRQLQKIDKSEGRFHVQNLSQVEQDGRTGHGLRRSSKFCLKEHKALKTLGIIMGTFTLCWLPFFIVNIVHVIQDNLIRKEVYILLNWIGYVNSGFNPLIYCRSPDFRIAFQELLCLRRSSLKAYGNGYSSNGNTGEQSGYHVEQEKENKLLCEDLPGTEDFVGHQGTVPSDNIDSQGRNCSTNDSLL
CCR6 antagonist: CCR6 (human) receptor antagonism | inhibition, % at 20 µM | CHO-K1 CCR6 PathHunter beta-arrestin, luminescence, CCL20-stimulated | AID 493098 | P51684 | 340,000 compounds, 0.49% hits;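 active = compounds whose inhibition of the agonist-driven luminescence signal at 20 µM reaches about 50%, limit read from the data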;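 note: cells stimulated with CCL20 at 14 nM final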
Of the large screens only hits and unclear results are named; the others gave an inactive call. The list is not random: actives were taken first. Their share in the collection is about 1.7%.

O=C(O)c1cc(S(=O)(=O)N(Cc2ccccc2)c2ccc(Cl)cc2)ccc1Cl	none
COc1ccc(CCNC(=O)C2CCN(C(=O)c3ccccc3)CC2)cc1	CCR6 antagonist 57.0 (no result: CXCR6 inh, B2AR ag)
NS(=O)(=O)c1ccc(N/N=C/c2cn(-c3ccccc3)nc2-c2ccccc2)c([N+](=O)[O-])c1	B2AR ag 81
CC(C)CC(N)c1csc(Nc2ncccn2)n1 (stereo unspecified)	none (no result: PfG6PD inh, APJ antag, APJ ag, B2AR ag, CCR6 antagonist)
CC(=O)Nc1sc(N/N=C\c2ccccc2F)nc1-c1cccs1	CCR6 antagonist 50
COc1ccc(N2CSC3=C(C#N)C(c4cc(OC)ccc4OC)CC(=O)N3C2)c(OC)c1 (stereo unspecified)	PfG6PD inh 113
O=C(O)c1ccc(Nc2ccc3nonc3c2[N+](=O)[O-])cc1	none
CN(C)CCCN(C(=O)c1ccc(Br)s1)c1nc2cc3c(cc2s1)OCCO3	none
O=C1c2cccc3c([N+](=O)[O-])ccc(c23)C(=O)N1c1nccs1	PfG6PD inh 60.0, CXCR6 inh 43.3, CCR6 antagonist 73.3
CCn1c(SCC(=O)Nc2cccc(NC(C)=O)c2)nnc1-c1ccco1	none
Cc1cc(C)cc(NC(=S)Nc2cccc3cnccc23)c1	none
CCOc1ccc(N=C/C=C/c2ccccc2)c(O)c1	CCR6 antagonist 52.3
O=c1oc2c(CN3CCN(CCO)CC3)c(O)ccc2cc1-c1ccccn1	B2AR ag 43
NC(=O)N/N=C/c1ccccc1OC(=O)c1cc2ccccc2oc1=O	none
CCc1c(C)[nH]c2ccc(OC)cc2c1=S	PfG6PD inh 66.7
CCNC(=O)c1cc2c(=O)n3cccc(C)c3nc2n(Cc2ccc(C)cc2)c1=N	B2AR ag 50.8
Cc1ccc(Nc2cc(C)nc(-c3ccccc3O)n2)cc1	none
Cc1cc(C)n(CCNc2nc3nonc3nc2N2CCCCC2)n1	none
Nc1c(Cl)ncnc1N/N=C/c1ccc2ccccc2n1	CXCR6 inh 53.4, CCR6 antagonist 83.7 (no result: APJ antag, APJ ag)
COc1ccc(C2C(C(=O)c3cccs3)=C(O)C(=O)N2CCN2CCOCC2)c(OC)c1 (stereo unspecified)	none
Clc1ccc(C2=Nn3c(nnc3-c3cc(-c4ccccc4)n[nH]3)SC2)cc1	none
[O-]/[N+](=C/c1ccc(F)cc1)c1ccc(Cl)cc1	PfG6PD inh 64.7
CC(C)(C)C(=O)/C(=C\c1ccc([N+](=O)[O-])cc1)n1cncn1	APJ antag 70 (no result: PfG6PD inh, CXCR6 inh, B2AR ag, CCR6 antagonist)
O=C(Nc1ccc(Cl)cc1)C1Cc2c(-c3ccccc3Oc3ccccc3)ccnc2O1 (stereo unspecified)	none (no result: PfG6PD inh, APJ antag, APJ ag, B2AR ag, CCR6 antagonist)
CCOC(=O)C1=C(Cc2ccc(Cl)cc2)C(=O)c2ccccc2C1=O	PfG6PD inh 94.5 (no result: CCR6 antagonist)
CCOC(=O)c1ccc(NC(=O)Nc2ccc(Cl)cn2)cc1	none
O=C(Nc1nc(-c2ccccc2)cs1)C1CCCN(S(=O)(=O)c2ccccc2)C1 (stereo unspecified)	CCR6 antagonist 66.4
CCOC(=O)N(C)c1c(CC)nc2c(OCc3ccc(Cl)cc3Cl)cccn12	none (no result: PfG6PD inh, APJ antag, APJ ag, B2AR ag, CCR6 antagonist)
Cc1cccc(N2CCN(c3nc4ccccc4n4cnnc34)CC2)c1C	B2AR ag 42.1
CC(=NNC(=S)Nc1ccccc1)c1ccccn1	none (no result: APJ antag, APJ ag, B2AR ag, CCR6 antagonist)
COc1ccc(NC(=S)NC(NC(=O)c2ccccc2Cl)C(Cl)(Cl)Cl)c([N+](=O)[O-])c1 (stereo unspecified)	CCR6 antagonist 56
CCCCNC(=S)NNC(=O)c1cc(-c2cccnc2)nc2ccccc12	CCR6 antagonist 53.6
O=C(/C=C/c1cn(-c2ccccc2)nc1-c1cccnc1)c1ccco1	B2AR ag 80.8
Nc1nc(-c2ccccc2)c(N=Nc2ccccc2Cl)s1	CXCR6 inh 57.1, CCR6 antagonist 62.5
CCC1(c2ccccc2)NC(=O)N(CC(=O)N(C)Cc2ccccc2)C1=O (stereo unspecified)	none
COc1ccc(C(CCNCc2ccc(OC(C)C)cc2)C(C)C)cc1 (stereo unspecified)	none
